What was measured:
[1] = tested on: A 172; test: Inhibition of nitric oxide formation in human A172 cells; format: functional, cell-based
Method in brief: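 Human A172 cells were stimulated with cytokines to induce NO formation, with compound present. Nitrite/NO produced was read with Griess reagent and IC50 determined.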

[2] = molecular target: Nitric oxide synthase, inducible (Homo sapiens, UniProt P35228); test: Inhibition of tetracycline-induced iNOS expressed in SF9 cells
Method in brief: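 SF9 cells transfected with iNOS in a tetracycline-inducible system, expression induced by tetracycline. NOS activity was measured as conversion of radiolabeled arginine to radiolabeled citrulline. IC50 was averaged over at least two separate experiments unless noted otherwise.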

[3] = Metabolic stability in human liver microsomes after 3 hrs; format: ADME, Microsome; conditions: read-out: Stability
Method in brief: (§1)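 Compound incubated with rat, dog or human liver microsomes for 3 h. Stability was reported as percent parent remaining.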

[4] = Half life in rat at 2 mg/kg, iv; format: ADME, organism-based; set-up: dose 2 mg/kg, route intravenous; conditions: in vivo
Method in brief: (§2)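 Rat, intravenous dose of 2 mg/kg. Readouts were half-life, clearance, steady-state volume of distribution and AUC to infinity.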

[5] = Half life in rat at 10 mg/kg, po; format: ADME, organism-based; set-up: dose 10 mg/kg, route oral; conditions: in vivo
Method in brief: (§3)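 Rat, oral dose of 10 mg/kg. Readouts were Cmax, terminal half-life, AUC to infinity and oral bioavailability (%F).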

[6] = Clearance in rat at 2 mg/kg, iv; format: ADME, organism-based; set-up: dose 2 mg/kg, route intravenous; conditions: in vivo; method in brief: as §2
[7] = Volume of distribution at steady state in rat at 2 mg/kg, iv; format: ADME, organism-based; set-up: dose 2 mg/kg, route intravenous; conditions: in vivo, read-out: Vss; method in brief: as §2
[8] = Cmax in rat at 10 mg/kg, po; format: ADME, organism-based; set-up: dose 10 mg/kg, route oral; conditions: in vivo; method in brief: as §3
[9] = tested on: Rattus norvegicus; test: AUC (infinity) in rat at 2 mg/kg, iv; format: ADME, organism-based, Plasma; set-up: time infinity, dose 2 mg/kg, route intravenous; conditions: in vivo; method in brief: as §2
[10] = AUC (infinity) in rat at 10 mg/kg, po; format: ADME, organism-based; set-up: time infinity, dose 10 mg/kg, route oral; conditions: plasma; method in brief: as §3
[11] = Bioavailability in rat at 10 mg/kg, po; format: ADME, organism-based; conditions: in vivo; method in brief: as §3
[12] = Metabolic stability in rat liver microsomes after 3 hrs; format: ADME, Microsome; conditions: read-out: Stability; method in brief: as §1
[13] = Metabolic stability in dog liver microsomes after 3 hrs; format: ADME, Canis lupus familiaris, Microsome; conditions: read-out: Stability; method in brief: as §1

Chain of Nitric oxide synthase, inducible (P35228 whole entry): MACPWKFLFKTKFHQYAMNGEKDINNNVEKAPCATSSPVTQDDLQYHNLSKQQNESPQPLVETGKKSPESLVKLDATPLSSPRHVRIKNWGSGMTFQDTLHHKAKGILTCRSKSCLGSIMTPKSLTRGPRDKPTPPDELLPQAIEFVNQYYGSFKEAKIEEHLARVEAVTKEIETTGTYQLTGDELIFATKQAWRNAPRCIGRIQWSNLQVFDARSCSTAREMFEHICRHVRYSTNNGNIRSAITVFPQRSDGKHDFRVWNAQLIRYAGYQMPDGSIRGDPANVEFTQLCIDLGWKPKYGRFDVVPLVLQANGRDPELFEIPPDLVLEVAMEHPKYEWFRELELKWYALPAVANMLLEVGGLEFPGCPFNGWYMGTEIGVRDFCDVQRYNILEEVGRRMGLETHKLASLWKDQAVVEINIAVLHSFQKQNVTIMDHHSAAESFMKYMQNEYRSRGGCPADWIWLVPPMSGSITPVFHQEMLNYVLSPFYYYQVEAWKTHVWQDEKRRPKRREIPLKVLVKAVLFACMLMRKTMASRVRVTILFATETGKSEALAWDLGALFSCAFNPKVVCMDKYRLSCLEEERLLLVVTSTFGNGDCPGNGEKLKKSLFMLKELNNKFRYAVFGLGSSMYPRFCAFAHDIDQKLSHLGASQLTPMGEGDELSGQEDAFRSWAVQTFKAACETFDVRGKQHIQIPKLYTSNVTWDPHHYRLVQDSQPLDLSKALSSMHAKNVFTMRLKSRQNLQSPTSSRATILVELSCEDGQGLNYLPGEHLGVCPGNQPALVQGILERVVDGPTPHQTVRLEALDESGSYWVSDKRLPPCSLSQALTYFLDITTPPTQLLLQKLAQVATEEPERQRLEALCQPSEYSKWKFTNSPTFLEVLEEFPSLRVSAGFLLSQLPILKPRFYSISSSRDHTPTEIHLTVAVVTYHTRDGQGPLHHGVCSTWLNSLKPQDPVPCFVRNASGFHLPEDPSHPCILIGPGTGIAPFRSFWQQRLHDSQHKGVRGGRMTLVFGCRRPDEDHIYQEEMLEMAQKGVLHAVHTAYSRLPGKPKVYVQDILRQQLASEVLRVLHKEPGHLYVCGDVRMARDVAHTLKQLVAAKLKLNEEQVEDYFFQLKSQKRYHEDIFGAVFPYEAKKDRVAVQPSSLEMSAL

SMILES	IC50 [1] [nM]	IC50 [2] [nM]	other results
c1cn(-c2ccc(OCCNCc3ccc4c(c3)OCO4)cc2)cn1	240	–	–
O=C(O)CN(CCOc1ccc(-n2ccnc2)cc1)Cc1ccc2c(c1)OCO2	> 10000	–	–
c1cn(-c2ccc(OCCN(Cc3ccc4c(c3)OCO4)Cc3ccc4c(c3)OCO4)cc2)cn1	1500	–	–
O=C(CN(CCOc1ccc(-n2ccnc2)cc1)Cc1ccc2c(c1)OCO2)NCc1ccc2c(c1)OCO2	640	–	–
c1cn(-c2ccc(OC3CCCN(Cc4ccc5c(c4)OCO5)C3)cc2)cn1 (stereo unspecified)	57	250	–
c1cn(-c2ccc(O[C@@H]3CCCN(Cc4ccc5c(c4)OCO5)C3)cc2)cn1	1700	–	–
c1cn(-c2ccc(O[C@H]3CCCN(Cc4ccc5c(c4)OCO5)C3)cc2)cn1	9	72	remaining at 3 h [3]: 31%; half-life [4]: 2.2 h; half-life [5]: 2.9 h; clearance [6]: 128 mL/min/kg; Vd [7]: 21 L/kg; Cmax [8]: 800 ng/mL; AUC [9]: 280 ng·h/mL; AUC(0-inf) [10]: 2600 ng·h/mL; bioavailability [11]: 100%; remaining at 3 h [12]: 47%; remaining at 3 h [13]: 89%
c1cn(-c2ccc(O[C@H]3CCN(Cc4ccc5c(c4)OCO5)C3)cc2)cn1	1600	–	–
c1cn(-c2ccc(NC3CCCN(Cc4ccc5c(c4)OCO5)C3)cc2)cn1 (stereo unspecified)	10	120	–
c1cn(-c2ccc(OC3CCCN(Cc4ccc5c(c4)OCO5)C3)nn2)cn1 (stereo unspecified)	52	590	–
c1cn(-c2ccc(OCC3CCCN(Cc4ccc5c(c4)OCO5)C3)cc2)cn1 (stereo unspecified)	> 10000	–	–
c1cn(-c2ccc(OCC3CCCCN3Cc3ccc4c(c3)OCO4)cc2)cn1 (stereo unspecified)	100	2200	–
CC1CCCCN1CCCNC(=O)CN(CCOc1ccc(-n2ccnc2)cc1)Cc1ccc2c(c1)OCO2 (stereo unspecified)	1600	–	–
c1cn(-c2ccc(OC3CCN(Cc4ccc5c(c4)OCO5)C3)cc2)cn1 (stereo unspecified)	4200	–	–
c1cn(-c2ccc(O[C@@H]3CCN(Cc4ccc5c(c4)OCO5)C3)cc2)cn1	> 10000	–	–
c1cn(-c2ccc(OC3CCCCN(Cc4ccc5c(c4)OCO5)C3)cc2)cn1 (stereo unspecified)	78	–	–
c1cn(-c2ccc(OC[C@H]3CCCN3Cc3ccc4c(c3)OCO4)cc2)cn1	250	1200	–
O=C(CN(CCOc1ccc(-n2ccnc2)cc1)Cc1ccc2c(c1)OCO2)NCc1ccc(C(F)(F)F)cc1	1800	–	–
CCOC(=O)CN(CCOc1ccc(-n2ccnc2)cc1)Cc1ccc2c(c1)OCO2	1200	–	–
